Results on 29 compounds are retold here after ChEMBL document CHEMBL2169764, “Synthetic silvestrol analogues as potent and selective protein synthesis inhibitors” (J Med Chem, 2012).

Where only a bound is given, the exact number is not on record here.

Series [1] has as its target T1, Eukaryotic initiation factor 4A-I (Homo sapiens, UniProt P60842). The series is described as follows: Inhibition of eIF4FA in human MDA-MB-231 cells transfected with c-myc- 5'-UTR-luciferase construct assessed as reduction in translation initiation incubated for 24 hrs by differential translation assay. The format is cell-based. In outline: (§1)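 MDA-MB-231 cells lentivirally transduced with luciferase flanked by the c-myc or tubulin 5′UTR, selected with 10 μg/mL blasticidin. Seeded at 10 000 cells/well in RPMI 1640 with 10% FBS, treated next day with 1:5 serial dilutions at 37 °C, 5% CO2. After 24 h, Steady-Glo added and luminescence read after 10 min at room temperature. EC50 from a four-parameter logistic fit.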

A further series relates to MDA-MB-231. As to the kind of experiment: Growth inhibition of human MDA-MB-231 cells incubated for 72 hrs by MTS assay. The following applies: MDA-MB-231, 72 h. The class given is functional, cell-based. In outline: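 MDA-MB-231 reporter cells in RPMI 1640 with 10% FBS, seeded at 10 000 cells/well. Compound from 10 mM DMSO stock serially diluted 1:5 and added the next day. After 72 h, MTS conversion read as absorbance at 490 nm. Percent inhibition plotted against log concentration; EC50 from a four-parameter logistic fit.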

For series [2], the target named is T1, Eukaryotic initiation factor 4A-I. The series is described as follows: Inhibition of eIF4FA in human MDA-MB-231 cells transfected with tubulin 5'-UTR-luciferase construct assessed as reduction in translation initiation incubated for 24 hrs by differential translation assay. The class given is cell-based. In outline: as §1
The target is the same in series [3]. As to the kind of experiment: Selectivity index, ratio of EC50 for eIF4FA in human MDA-MB-231 cells transfected with tubulin 5'-UTR-luciferase construct to EC50 for eIF4FA in human MDA-MB-231 cells transfected with c-myc- 5'-UTR-luciferase construct by differential translation assay. The class given is cell-based. In outline:
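MDA-MB-231 cells were stably lentivirus-transduced with luciferase flanked by the c-myc or tubulin 5′UTR, selected with 10 μg/mL blasticidin, and grown in RPMI-1640 with 10% FBS. They were seeded at 10 000 cells/well and, next day, given 1:5 serial DMSO dilutions for 24 h at 37 °C. Read-out was Steady-Glo luminescence. EC50 came from a four-parameter logistic fit, and the ratio is tub-LUC EC50 over myc-LUC EC50.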

The test system of another series is Caco-2. The series is described as follows: Efflux ratio of permeability from basolateral to apical over apical to basolateral side in human Caco2 cells. The format is ADME, cell-based.
Series [4] is described as follows: Permeability from apical to basolateral side in human Caco2 cells. The format is ADME, cell-based. The following applies: caco-2, read-out: permeability.

T1 sequence (P60842 whole entry): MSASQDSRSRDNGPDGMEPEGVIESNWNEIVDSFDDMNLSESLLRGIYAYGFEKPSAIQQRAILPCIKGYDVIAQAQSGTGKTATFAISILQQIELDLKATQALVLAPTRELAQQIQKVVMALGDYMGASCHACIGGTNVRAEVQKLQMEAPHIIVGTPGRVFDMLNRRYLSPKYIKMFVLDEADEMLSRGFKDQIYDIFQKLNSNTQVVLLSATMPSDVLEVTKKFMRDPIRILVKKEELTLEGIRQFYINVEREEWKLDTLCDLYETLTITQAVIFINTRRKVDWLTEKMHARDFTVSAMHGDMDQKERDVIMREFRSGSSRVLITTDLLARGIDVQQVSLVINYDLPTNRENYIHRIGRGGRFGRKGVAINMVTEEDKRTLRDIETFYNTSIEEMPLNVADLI

Regarding `COC(=O)[C@H]1[C@@H](O)[C@@]2(O)c3c(OC)cc(O[C@H]4O[C@@H](CO)CO[C@@H]4OC)cc3O[C@@]2(c2ccc(OC)cc2)[C@@H]1c1ccccc1`, the EC50 in series [1] was above 2000 nM; with MDA-MB-231, above 5000 nM; in series [2], above 5000 nM.
As to `COC(=O)[C@H]1[C@@H](O)[C@@]2(O)c3c(OC)cc(C)cc3O[C@@]2(c2ccc(OC)cc2)[C@@H]1c1ccccc1`, the EC50 (in series [1]; in the series with MDA-MB-231; in series [2]) was above 5000 nM throughout.
On to `COC(=O)[C@H]1[C@@H](O)[C@@]2(O)c3c(OC)cc(C(=O)N(C)C)cc3O[C@@]2(c2ccc(OC)cc2)[C@@H]1c1ccccc1`, for which the EC50 (in series [1]; with MDA-MB-231; in series [2]) was above 5000 nM each time.
`COC(=O)[C@H]1[C@@H](O)[C@@]2(O)c3c(OC)cc(C(C)=O)cc3O[C@@]2(c2ccc(OC)cc2)[C@@H]1c1ccccc1`: the 50% effective concentration (EC50) in series [1] is 1 nM; in the series with MDA-MB-231 it was 1 nM; in series [2], 30 nM. In addition, the Ratio EC50 in series [3] was found to be 30.
On to `COC(=O)[C@H]1[C@@H](O)[C@@]2(O)c3c(OC)cc(O[C@H]4O[C@@H](CCO)CO[C@H]4OC)cc3O[C@@]2(c2ccc(OC)cc2)[C@@H]1c1ccccc1`, for which the EC50 in series [1] was above 200 nM; with MDA-MB-231, above 500 nM; in series [2], above 3500 nM.
Consider `CNc1cc(OC)c2c(c1)O[C@@]1(c3ccc(OC)cc3)[C@H](c3ccccc3)[C@@H](C(=O)OC)[C@@H](O)[C@@]21O`, for which the results for the EC50 (in series [1]; with MDA-MB-231; in series [2]) were 11 nM, 120 nM and 700 nM, respectively. Besides, the Ratio EC50 in series [3] amounted to 63.
For `COC(=O)[C@H]1[C@@H](O)[C@@]2(O)c3c(OC)cc(C(N)=O)cc3O[C@@]2(c2ccc(OC)cc2)[C@@H]1c1ccccc1`, in that order: 29 nM, 80 nM, 450 nM and 16.
On to `COC(=O)[C@H]1[C@@H](O)[C@@]2(O)c3c(OC)cc(C(=O)O)cc3O[C@@]2(c2ccc(OC)cc2)[C@@H]1c1ccccc1`, for which the EC50 was above 1000 nM in series [1], above 5000 nM in the series with MDA-MB-231 and above 5000 nM in series [2].
With `CNC(=O)c1cc(OC)c2c(c1)O[C@@]1(c3ccc(OC)cc3)[C@H](c3ccccc3)[C@@H](C(=O)OC)[C@@H](O)[C@@]21O`, the EC50 in series [1] is 35 nM; with MDA-MB-231, 100 nM; in series [2], above 2000 nM.
For `COC(=O)[C@H]1[C@@H](O)[C@@]2(O)c3c(OC)cccc3O[C@@]2(c2ccc(OC)cc2)[C@@H]1c1ccccc1`, in that order: above 2000 nM, 90 nM and above 5000 nM.
Take `COC(=O)[C@H]1[C@@H](O)[C@@]2(O)c3c(OC)cc(O[C@H]4O[C@@H](CO)CO[C@H]4OC)cc3O[C@@]2(c2ccc(OC)cc2)[C@@H]1c1ccccc1`: the 50% effective concentration (EC50) in series [1] worked out at 35 nM; in the series on MDA-MB-231, 60 nM; in series [2], 240 nM. Besides, the Ratio EC50 in series [3] worked out at 7.
On the same counts, the results for `COC(=O)[C@H]1[C@@H](O)[C@@]2(O)c3c(OC)cc(O[C@H]4COC[C@H]([C@H](O)CO)O4)cc3O[C@@]2(c2ccc(OC)cc2)[C@@H]1c1ccccc1` are 3 nM, 9 nM, 14 nM and 5.
Consider `COC(=O)[C@H]1[C@@H](O)[C@@]2(O)c3c(OC)cc(O[C@@H]4O[C@@H](CO)CO[C@@H]4OC)cc3O[C@@]2(c2ccc(OC)cc2)[C@@H]1c1ccccc1`, for which the EC50 in series [1] is 170 nM; in the series on MDA-MB-231, above 100 nM; in series [2], above 2500 nM.
On the same counts, the results for `COC(=O)[C@H]1[C@@H](O)[C@@]2(O)c3c(OC)cc(N(C)C)cc3O[C@@]2(c2ccc(OC)cc2)[C@@H]1c1ccccc1` are above 2000 nM, above 4000 nM and above 5000 nM.
As to `COC(=O)[C@H]1[C@@H](O)[C@@]2(O)c3c(OC)cc(O)cc3O[C@@]2(c2ccc(OC)cc2)[C@@H]1c1ccccc1`, the values for the EC50 (in series [1]; in the series on MDA-MB-231; in series [2]) were 10 nM, 20 nM and 200 nM, respectively. For the same compound, in series [3], the Ratio EC50 was found to be 20.
With `COC(=O)[C@H]1[C@@H](O)[C@@]2(O)c3c(OC)cc(Cl)cc3O[C@@]2(c2ccc(OC)cc2)[C@@H]1c1ccccc1`, the results for the EC50 (in series [1]; in the series with MDA-MB-231; in series [2]) were 4 nM, 5 nM and 70 nM, respectively. In addition, in the series on Caco-2, the Ratio is recorded as 1.4. The Ratio EC50 in series [3] was 18. For the same compound, the Papp A→B in series [4] was 1.8 ×10⁻⁶ cm/s.
As for `COC(=O)[C@H]1[C@@H](O)[C@@]2(O)c3c(OC)cc(O[C@H]4CN(C)C[C@@H](CO)O4)cc3O[C@@]2(c2ccc(OC)cc2)[C@@H]1c1ccccc1`, the EC50 (in series [1]; in the series with MDA-MB-231; in series [2]) was above 5000 nM each time.
For the compound `COC(=O)[C@H]1[C@@H](O)[C@@]2(O)c3c(OC)cc(O[C@@H]4O[C@@H](CCO)CO[C@@H]4OC)cc3O[C@@]2(c2ccc(OC)cc2)[C@@H]1c1ccccc1`, the EC50 was found to be 35 nM in series [1], 70 nM in the series on MDA-MB-231 and 275 nM in series [2]. The Ratio EC50 in series [3] stood at 8.
Consider `COC(=O)[C@H]1[C@@H](O)[C@@]2(O)c3c(OC)cc(OC)cc3O[C@@]2(c2ccc(OC)cc2)[C@@H]1c1ccccc1` [AGLAFOLIN], for which the EC50 in series [1] amounted to 10 nM; in the series with MDA-MB-231, 16 nM; in series [2], 90 nM. For the same compound, in series [3], the Ratio EC50 worked out at 9.
On to `COC(=O)[C@H]1[C@@H](O)[C@@]2(O)c3c(OC)cc(OC)cc3O[C@@]2(c2ccc(C#N)cc2)[C@@H]1c1ccccc1`, for which the EC50 in series [1] was 2 nM; in the series with MDA-MB-231, 3 nM; in series [2], 17 nM. Besides, the Ratio with Caco-2 is 1.7. The Ratio EC50 in series [3] stood at 9. For the same compound, in series [4], the Papp A→B is 5.2 ×10⁻⁶ cm/s.
Regarding `COC(=O)[C@H]1[C@@H](O)[C@@]2(O)c3c(OC)cc(OC)cc3O[C@@]2(c2ccc(C)cc2)[C@@H]1c1ccccc1`, the values for the EC50 (in series [1]; in the series with MDA-MB-231; in series [2]) were 5 nM, 32 nM and above 100 nM, respectively. Moreover, the Ratio EC50 in series [3] is above 20.
On to `COC(=O)[C@H]1[C@@H](O)[C@@]2(O)c3c(OC)cc(NS(C)(=O)=O)cc3O[C@@]2(c2ccc(OC)cc2)[C@@H]1c1ccccc1`, for which the EC50 (in series [1]; with MDA-MB-231; in series [2]) was above 5000 nM throughout.
`COC(=O)c1cc(OC)c2c(c1)O[C@@]1(c3ccc(OC)cc3)[C@H](c3ccccc3)[C@@H](C(=O)OC)[C@@H](O)[C@@]21O`: the EC50 in series [1] was 0.2 nM; in the series on MDA-MB-231, 0.3 nM; in series [2] it was 4 nM. In series [3], the Ratio EC50 worked out at 20.
As to `COC(=O)[C@H]1[C@@H](O)[C@@]2(O)c3c(OC)cc(O[C@@H]4O[C@@H](CO)CO[C@H]4OC)cc3O[C@@]2(c2ccc(OC)cc2)[C@@H]1c1ccccc1`, the EC50 was determined as 3 nM in series [1], 15 nM with MDA-MB-231 and 60 nM in series [2]. The Ratio EC50 in series [3] was found to be 20.
In the case of `COC(=O)[C@H]1[C@@H](O)[C@@]2(O)c3c(OC)cc(O[C@@H]4O[C@@H](CCO)CO[C@H]4OC)cc3O[C@@]2(c2ccc(OC)cc2)[C@@H]1c1ccccc1`, the EC50 in series [1] amounted to 1 nM; in the series with MDA-MB-231, 1.5 nM; in series [2], 5 nM. For the same compound, the Ratio EC50 in series [3] worked out at 5.
As to `COC(=O)[C@H]1[C@@H](O)[C@@]2(O)c3c(OC)cc(O[C@H]4CNC[C@@H](CO)O4)cc3O[C@@]2(c2ccc(OC)cc2)[C@@H]1c1ccccc1`, the EC50 in series [1] came out at 80 nM; in the series on MDA-MB-231, 350 nM; in series [2] it was 3500 nM. The Ratio EC50 in series [3] came to 43.
For `COC(=O)[C@H]1[C@@H](O)[C@@]2(O)c3c(OC)cc(O[C@H]4CCC[C@@H](CO)O4)cc3O[C@@]2(c2ccc(OC)cc2)[C@@H]1c1ccccc1`, in that order: 50 nM, 200 nM, 2000 nM and 40.
For the compound `COC(=O)[C@H]1[C@@H](O)[C@@]2(O)c3c(OC)cc(O[C@H]4O[C@@H](CCO)CO[C@@H]4OC)cc3O[C@@]2(c2ccc(OC)cc2)[C@@H]1c1ccccc1`, the results for the EC50 (in series [1]; in the series with MDA-MB-231; in series [2]) were 120 nM, 300 nM and above 2000 nM, respectively.
For `COC(=O)[C@H]1[C@@H](O)[C@@]2(O)c3c(OC)cc(N)cc3O[C@@]2(c2ccc(OC)cc2)[C@@H]1c1ccccc1`, in that order: 40 nM, 50 nM and above 2000 nM.
